Experimental data as given in ChEMBL document CHEMBL3259662 (ACS Med Chem Lett, 2014).
Converted amounts (≈) assume the structure as drawn. The source made the active and inactive calls. No cut-off for these calls is given here. Peptide text beside a SMILES is read from it. * marks the point of attachment. Boc = CC(C)(C)OC(=O)*; NHBn = c1ccc(CN*)cc1

Tests used:
[1] = test system: Candida albicans; test: Antifungal activity against Candida albicans by CLSI method; assay type: functional, organism-based
[2] = test system: Aspergillus fumigatus; test: Antifungal activity against Aspergillus fumigatus by CLSI method; assay type: functional, organism-based
[3] = test system: Escherichia coli; test: Antibacterial activity against Escherichia coli ATCC 35218 after 16 to 20 hrs by CLSI method; assay type: functional, organism-based
[4] = test system: Nakaseomyces glabratus; test: Antifungal activity against Candida glabrata by CLSI method; assay type: functional, organism-based
[5] = test system: Pichia kudriavzevii; test: Antifungal activity against Candida krusei by CLSI method; assay type: functional, organism-based
[6] = test system: Cryptococcus neoformans; test: Antifungal activity against Cryptococcus neoformans ATCC 90113 after 70 to 74 hrs by CLSI method; assay type: functional, organism-based; conditions: for IC50 / MIC: Cryptococcus neoformans, ATCC 90113
Method in brief: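 Growth inhibition of C. neoformans per the CLSI protocol. […] MIC is the lowest test concentration with no detectable growth. MFC is the lowest concentration killing 100% of the organism.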

[7] = test system: Cryptococcus neoformans; test: Antifungal activity against Cryptococcus neoformans ATCC 90113 at 20 ug/ml after 70 to 74 hrs by CLSI method; assay type: functional, organism-based
Method in brief: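 C. neoformans screened per the CLSI protocol at the highest tested concentration of 20 μg/mL. Compounds showing no activity at this level were scored not active.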

[8] = test system: SK-MEL; test: Cytotoxicity against human SK-MEL cells assessed as cell viability after 48 hrs by neutral red uptake assay; assay type: cell-based
Method in brief: (§1)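 Neutral red uptake assay in human cancer lines SK-MEL, KB, BT-549 and SK-OV-3 and in noncancerous mammalian kidney cells VERO and LLC-PK1. The highest tested concentration was 10 μg/mL.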

[9] = test system: KB; test: Cytotoxicity against human KB cells assessed as cell viability after 48 hrs by neutral red uptake assay; assay type: cell-based; method in brief: as §1
[10] = test system: BT-549; test: Cytotoxicity against human BT549 cells assessed as cell viability after 48 hrs by neutral red uptake assay; assay type: cell-based; conditions: bt-549, 48 h; method in brief: as §1
[11] = test system: SK-OV-3; test: Cytotoxicity against human SKOV3 cells assessed as cell viability after 48 hrs by neutral red uptake assay; assay type: cell-based; conditions: sk-ov-3, 48 h; method in brief: as §1
[12] = test system: Vero; test: Cytotoxicity against African green monkey Vero cells assessed as cell viability after 48 hrs by neutral red uptake assay; assay type: cell-based; conditions: chlorocebus sabaeus; method in brief: as §1
[13] = test system: LLC-PK1; test: Cytotoxicity against pig LLC-PK1 cells assessed as cell viability after 48 hrs by neutral red uptake assay; assay type: cell-based, Sus scrofa; conditions: llc-pk1, 48 h; method in brief: as §1
[14] = Selectivity index, ratio of cytotoxicity for human SK-MEL cells to IC50 for Cryptococcus neoformans ATCC 90113; assay type: toxicity, cell-based; conditions: read-out: Selectivity Index
[15] = Selectivity index, ratio of cytotoxicity for human KB cells to IC50 for Cryptococcus neoformans ATCC 90113; assay type: toxicity, cell-based; conditions: read-out: Selectivity Index
[16] = Selectivity index, ratio of cytotoxicity for human BT549 cells to IC50 for Cryptococcus neoformans ATCC 90113; assay type: toxicity, cell-based, BT-549; conditions: read-out: Selectivity Index
[17] = Selectivity index, ratio of cytotoxicity for human SKOV3 cells to IC50 for Cryptococcus neoformans ATCC 90113; assay type: toxicity, cell-based, SK-OV-3; conditions: read-out: Selectivity Index
[18] = Selectivity index, ratio of cytotoxicity for African green monkey Vero cells to IC50 for Cryptococcus neoformans ATCC 90113; assay type: toxicity, cell-based; conditions: read-out: Selectivity Index
[19] = Selectivity index, ratio of cytotoxicity for pig LLC-PK1 cells to IC50 for Cryptococcus neoformans ATCC 90113; assay type: toxicity, cell-based; conditions: read-out: Selectivity Index
[20] = Retention time of the compound by reverse phase HPLC analysis; assay type: physicochemical
Method in brief: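 Reverse-phase HPLC on a C-18 column (25 cm × 4.6 mm, 5 μM) at 1 mL/min over 40 min. The gradient ran 85−5% with A = 0.1% TFA in H2O and B = 0.1% TFA in CH3CN. Detection was at 220 nm.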

[21] = test system: Staphylococcus aureus; test: Antibacterial activity against Staphylococcus aureus ATCC 29213 by CLSI method; assay type: functional, organism-based
[22] = test system: Staphylococcus aureus; test: Antibacterial activity against methicillin-resistant Staphylococcus aureus ATCC 33591 after 16 to 20 hrs by CLSI method; assay type: functional, organism-based
[23] = test system: Cryptococcus neoformans; test: Ratio of amphotericin B MFC to compound MFC for Cryptococcus neoformans ATCC 90113 after 70 to 74 hrs by CLSI method; assay type: functional

Row | Compound | Activity [1] | Activity [2] | Activity [3] | Activity [4] | Activity [5] | IC50 [6] [µg/mL] | Activity [7] | Activity [8] [µg/mL] | Activity [9] [µg/mL] | Activity [10] [µg/mL] | Activity [11] [µg/mL] | Activity [12] [µg/mL] | Activity [13] [µg/mL] | selectivity ratio [14] | selectivity ratio [15] | selectivity ratio [16] | selectivity ratio [17] | selectivity ratio [18] | selectivity ratio [19] | Retention_time [20] [min] | also measured
1 | COC(=O)[C@H](CCCNC(=N)N)NC(=O)[C@H](Cc1c[nH]cn1)NC(=O)[C@@H](N)CCCNC(=N)N (H-Arg-His-Arg-OMe) | inactive | inactive | inactive | inactive | inactive | 19 (≈ 39.5 µM) | inactive | > 10 | > 10 | > 10 | > 10 | > 10 | > 10 |  |  |  |  |  |  |  | 
2 | COC(=O)[C@H](CCCNC(=N)N)NC(=O)[C@H](Cc1c[nH]c(-c2ccc(C)cc2)n1)NC(=O)[C@H](CCCNC(=N)N)NC(=O)OC(C)(C)C | inactive | inactive | inactive | inactive | inactive | 9.71 (≈ 14.5 µM) | inactive | > 10 | > 10 | > 10 | > 10 | > 10 | > 10 | > 1 | > 1 | > 1 | > 1 | > 1 | > 1 | 14.76 | 
3 | N=C(N)NCCC[C@H](NC(=O)[C@H](Cc1c[nH]c(-c2ccc(-c3ccccc3)cc2)n1)NC(=O)[C@@H](N)CCCNC(=N)N)C(=O)NCc1ccccc1 | inactive | inactive | inactive | inactive | inactive | 0.1 (≈ 0.141 µM) |  | > 10 | > 10 | > 10 | > 10 | > 10 | > 10 | > 100 | > 100 | > 100 | > 100 | > 100 | > 100 |  | MFC100 [6]: 0.16 µg/mL (≈ 0.226 µM); MIC [6]: 0.16 µg/mL (≈ 0.226 µM); IC50 [21]: 15.4 µg/mL (≈ 21.7 µM); MBC100 [21]: inactive; MIC [21]: inactive; IC50 [22]: Not Active; MBC100 [22]: inactive; MIC [22]: inactive; Ratio [23]: 8
4 | COC(=O)[C@H](CCCNC(=N)N)NC(=O)[C@H](Cc1c[nH]c(-c2ccccc2)n1)NC(=O)[C@H](CCCNC(=N)N)NC(=O)OC(C)(C)C | inactive | inactive | inactive | inactive | inactive | 10.4 (≈ 15.8 µM) | inactive | > 10 | > 10 | > 10 | > 10 | > 10 | > 10 |  |  |  |  |  |  | 11.89 | 
5 | N=C(N)NCCC[C@H](NC(=O)[C@H](Cc1c[nH]cn1)NC(=O)[C@@H](N)CCCNC(=N)N)C(=O)NCc1ccccc1 (H-Arg-His-Arg-NHBn) | inactive | inactive | inactive | inactive | inactive |  | inactive | > 10 | > 10 | > 10 | > 10 | > 10 | > 10 |  |  |  |  |  |  |  | 
6 | COC(=O)[C@H](CCCNC(=N)N)NC(=O)[C@H](Cc1c[nH]c(-c2ccc(C)cc2)n1)NC(=O)[C@@H](N)CCCNC(=N)N | inactive | inactive | inactive | inactive | inactive | 19.7 (≈ 34.5 µM) | inactive | > 10 | > 10 | > 10 | > 10 | > 10 | > 10 |  |  |  |  |  |  |  | 
7 | COC(=O)[C@H](CCCNC(=N)N)NC(=O)[C@H](Cc1c[nH]cn1)NC(=O)[C@H](CCCNC(=N)N)NC(=O)OC(C)(C)C (Boc-Arg-His-Arg-OMe) | inactive | inactive | inactive | inactive | inactive |  | inactive | > 10 | > 10 | > 10 | > 10 | > 10 | > 10 |  |  |  |  |  |  | 10.75 | 
8 | COc1ccc(-c2nc(C[C@H](NC(=O)[C@@H](N)CCCNC(=N)N)C(=O)N[C@@H](CCCNC(=N)N)C(=O)NCc3ccccc3)c[nH]2)cc1 | inactive | inactive | inactive | inactive | inactive | 0.43 (≈ 0.649 µM) |  | > 10 | > 10 | > 10 | > 10 | > 10 | > 10 | > 23.3 | > 23.3 | > 23.3 | > 23.3 | > 23.3 | > 23.3 |  | MFC100 [6]: 0.63 µg/mL (≈ 0.951 µM); MIC [6]: 0.63 µg/mL (≈ 0.951 µM); Ratio [23]: 2
9 | Cc1ccc(-c2nc(C[C@H](NC(=O)[C@H](CCCNC(=N)N)NC(=O)OC(C)(C)C)C(=O)N[C@@H](CCCNC(=N)N)C(=O)NCc3ccccc3)c[nH]2)cc1 | inactive | inactive | inactive | inactive | inactive | 2.15 (≈ 2.88 µM) |  | > 10 | > 10 | > 10 | > 10 | > 10 | > 10 | > 4.6 | > 4.6 | > 4.6 | > 4.6 | > 4.6 | > 4.6 | 19.41 | MFC100 [6]: 2.5 µg/mL (≈ 3.35 µM); MIC [6]: 2.5 µg/mL (≈ 3.35 µM)
10 | COC(=O)[C@H](CCCNC(=N)N)NC(=O)[C@H](Cc1c[nH]c(-c2ccccc2)n1)NC(=O)[C@@H](N)CCCNC(=N)N | inactive | inactive | inactive | inactive | inactive |  | inactive | > 10 | > 10 | > 10 | > 10 | > 10 | > 10 |  |  |  |  |  |  |  | 
11 | COC(=O)[C@H](CCCNC(=N)N)NC(=O)[C@H](Cc1c[nH]c(-c2ccc(-c3ccccc3)cc2)n1)NC(=O)[C@H](CCCNC(=N)N)NC(=O)OC(C)(C)C | inactive | inactive | inactive | inactive | inactive | 0.8 (≈ 1.09 µM) |  | > 10 | > 10 | > 10 | > 10 | > 10 | > 10 | > 12.5 | > 12.5 | > 12.5 | > 12.5 | > 12.5 | > 12.5 | 18.64 | MFC100 [6]: 1.25 µg/mL (≈ 1.7 µM); MIC [6]: 1.25 µg/mL (≈ 1.7 µM)
